Assay results reported in PMC6407750 (Targeted Oncology, 2019).
Read-outs that look alike come from different tables or passages of the source.

How the values were obtained:
[1] = format: in vivo, human; conditions: for AUC(0-inf): AUC0–∞,obs; for Tmax: median [range]
Summary of the method: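 Sixteen advanced solid tumour patients were enrolled. Each received a single oral 200 mg tablet after an overnight fast, either with ~240 mL water or directly after a ~950 kcal high-fat breakfast eaten within 30 min. No food was given for 4 h. Order was randomized, with a 7-day washout. Plasma was sampled predose and 0.5–48 h and measured by LC–MS/MS (detection limit 1 nM). Parameters were derived by non-compartmental analysis, with adjusted geometric mean ratios and 90% CI.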

[2] = format: in vivo, human; conditions: single 200 mg dose; for AUC(0-inf) / Cmax / half-life: human, plasma, oral, 200 mg; for AUC(0-inf): AUC0–∞,obs; for AUC(0-inf) / Cmax: adjusted geometric mean; for half-life: t½, geometric mean [coefficient of variation (%)]
Summary of the method: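 Sixteen advanced solid tumour patients, fasted overnight and for 4 h post-dose, received 200 mg as an intact tablet or as the uncrushed tablet shaken to full dispersion in 20 mL of sucralose 4 mg/mL, menthol 2 mg/mL and benzoic acid 1 mg/mL, undiluted. Order was randomized, with a 7-day washout. Plasma was sampled predose to 48 h by LC–MS/MS. Analysis was non-compartmental, with adjusted geometric mean ratios and 90% CI.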

[3] = single dose, primarily Caucasian subjects, fasted state; cited from earlier work
[4] = administered with food compared to a fasted state; cited from earlier work
[5] = single 200 mg tablet, fed versus fasted

**Q.** With `COc1cc(C(=O)NC2CCN(C)CC2)c(F)cc1Nc1ncc(C(F)(F)F)c(Oc2cccc3c2C(=O)N(C)C3)n1` [BI 853520] as the compound, how does the t½ ([1]; fasted, single 200 mg tablet, geometric mean [coefficient of variation (%)], n=15) read?
**A.** 18.0 (22.6) h

**Q.** What about the Cmax ([1]; fed, single 200 mg tablet, plasma, adjusted geometric mean) of the same compound?
**A.** 1640 nM

**Q.** And the Cmax ([1]; human, plasma, oral, 200 mg)?
**A.** 1870 nM

**Q.** And the half-life ([1]; human, plasma, oral, 200 mg)?
**A.** 18 h

**Q.** And the AUC(0-inf) ([1]; human, plasma, oral, 200 mg, fasted, single 200 mg tablet, adjusted geometric mean)?
**A.** 39.9 µM·h

**Q.** What about the AUC(0-inf) ([1]; human, plasma, oral, 200 mg, fed, single 200 mg tablet, adjusted geometric mean) of the same compound?
**A.** 39.2 µM·h

**Q.** What about the Tmax ([1]; human, plasma, oral, 200 mg, fasted, single 200 mg tablet, n=15) of the same compound?
**A.** 3 h

**Q.** What about the Tmax ([1]; human, plasma, oral, 200 mg, fed (high-calorie meal), single 200 mg tablet, n=15) of the same compound?
**A.** 4 h

**Q.** What about the “tmax and t½ after a high-calorie meal compared with fasted patients” value ([1]; single 200 mg tablet) of the same compound?
**A.** not different

**Q.** What about the “AUC0-tz adjusted GMR (90% CI) [fed/fasted]” value [1, 5] of the same compound?
**A.** 92.46 (74.24–115.16) %

**Q.** And the “AUC0–∞,obs adjusted GMR (90% CI) [fed/fasted]” value [1, 5]?
**A.** 98.17 (78.53–122.74) %

**Q.** What about the “Cmax adjusted GMR (90% CI) [fed/fasted]” value [1, 5] of the same compound?
**A.** 87.34 (71.04–107.38) %

**Q.** And the AUC(0-inf) ([2]; liquid dispersion, fasted)?
**A.** 31.5 µM·h

**Q.** And the AUC(0-inf) ([2]; tablet, fasted)?
**A.** 32 µM·h

**Q.** And the Cmax ([2]; liquid dispersion, fasted)?
**A.** 1610 nM

**Q.** And the Cmax ([2]; tablet, fasted)?
**A.** 1720 nM

**Q.** What about the half-life ([2]; liquid dispersion, fasted) of the same compound?
**A.** 18.4 h

**Q.** What about the half-life ([2]; tablet, fasted) of the same compound?
**A.** 19.5 h

**Q.** What about the “AUC0-tz adjusted GMR (90% CI) [tablet/liquid]” value ([2]; fasted) of the same compound?
**A.** 99.98 (92.28–108.33) %

**Q.** And the “AUC0–∞,obs adjusted GMR (90% CI) [tablet/liquid]” value ([2]; fasted)?
**A.** 101.65 (93.57–110.42) %

**Q.** And the “Cmax adjusted GMR (90% CI) [tablet/liquid]” value ([2]; fasted)?
**A.** 107.15 (98.79–116.22) %

**Q.** What about the “tmax and t½, effect of dispersing in a liquid” value ([2]; liquid dispersion vs tablet) of the same compound?
**A.** not affected

**Q.** And the “observed terminal half-life (t½)” value [3]?
**A.** 19 h

**Q.** With `C[C@]12CC[C@H](O)CC1=CC[C@@H]1[C@@H]2CC[C@]2(C)C(c3cccnc3)=CC[C@@H]12` [abiraterone] as the compound, how does the “increase in the area under the plasma concentration–time curve (AUC)” value [4] read?
**A.** 1000%
